Measured values as given in ChEMBL document CHEMBL1150419, “Structure-activity relationships of a peptide inhibitor of the human FcRn:human IgG interaction” (Bioorg Med Chem, 2008).
Bridge positions count the residues as written; N and C are the ends. Peptide text beside a SMILES is read from it.

Key:
[1] = target: T1, IgG receptor FcRn large subunit p51 (Homo sapiens, UniProt P55899); test: Binding affinity to human FcRn at pH 6 by surface plasmon resonance assay
How it was run: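 Soluble human FcRn coupled to the dextran surface of a CM5 chip; peptide dilutions flowed over the chip. The equilibrium response at each dilution was plotted against concentration and fitted to a steady-state affinity model to give Kd.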

[2] = target: T1, IgG receptor FcRn large subunit p51; test: Inhibition of human IgG binding to soluble human FcRn by ELISA
How it was run: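 Biotinylated soluble human FcRn immobilized on neutravidin plates, incubated with hIgG (3 nM, constant) and peptide at varying concentrations for 2 h at 37 °C. After washing, bound hIgG detected with peroxidase-conjugated hIgG-specific Fab fragments.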

T1 sequence (P55899 whole entry): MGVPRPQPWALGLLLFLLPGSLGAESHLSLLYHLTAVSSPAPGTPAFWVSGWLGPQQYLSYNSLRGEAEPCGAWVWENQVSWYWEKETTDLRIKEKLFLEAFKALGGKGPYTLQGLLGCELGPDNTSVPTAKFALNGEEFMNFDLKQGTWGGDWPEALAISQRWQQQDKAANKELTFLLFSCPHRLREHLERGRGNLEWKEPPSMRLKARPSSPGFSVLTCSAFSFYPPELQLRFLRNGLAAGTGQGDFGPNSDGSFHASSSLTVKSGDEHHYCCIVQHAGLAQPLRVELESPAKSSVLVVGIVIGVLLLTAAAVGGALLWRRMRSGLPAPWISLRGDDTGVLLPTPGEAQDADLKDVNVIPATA

Row | Kd [1] | IC50 [2] | SMILES
1 | 0.031 µM | 0.57 µM | CC(C)C[C@@H](C(=O)N[C@@H](Cc1ccc(O)cc1)C(=O)N1CCC[C@H]1C(=O)N[C@@H](CS)C(=O)O)N(C)C(=O)CN(C)C(=O)CNC(=O)[C@H](Cc1ccccc1)NC(=O)[C@H](Cc1cnc[nH]1)NC(=O)CNC(=O)[C@@H](NC(=O)[C@@H](NC(=O)[C@H](Cc1ccccc1)NC(=O)[C@@H](N)CCCNC(=N)N)C(C)(C)S)[C@@H](C)O
2 | 0.103 µM | 0.64 µM | CC(C)C[C@H](NC(=O)CN1CCCC[C@@H](NC(=O)[C@H](Cc2ccccc2)NC(=O)[C@H](Cc2cnc[nH]2)NC(=O)CNC(=O)[C@@H](NC(=O)[C@H](NC(=O)[C@H](Cc2ccccc2)NC(=O)[C@@H](N)CCCNC(=N)N)C(C)(C)S)[C@@H](C)O)C1=O)C(=O)N[C@@H](Cc1ccc(O)cc1)C(=O)N1CCC[C@H]1C(=O)N[C@@H](CS)C(=O)O
3 | 0.67 µM | 7.2 µM | CC(C)C[C@H](NC(=O)CN1CCC[C@H](NC(=O)[C@H](Cc2ccccc2)NC(=O)[C@H](Cc2cnc[nH]2)NC(=O)CNC(=O)[C@@H](NC(=O)[C@H](NC(=O)[C@H](Cc2ccccc2)NC(=O)[C@@H](N)CCCN=C(N)N)C(C)(C)S)[C@@H](C)O)C1=O)C(=O)N[C@@H](Cc1ccc(O)cc1)C(=O)N1CCC[C@H]1C(=O)N[C@@H](CS)C(=O)O
4 | 0.043 µM | 0.53 µM | CC(C)C[C@@H](C(=O)N[C@@H](Cc1ccc(O)cc1)C(=O)N1CCC[C@H]1C(=O)N[C@@H](CS)C(=O)O)N(C)C(=O)CN1CCC[C@@H](NC(=O)[C@H](Cc2ccccc2)NC(=O)[C@H](Cc2cnc[nH]2)NC(=O)CNC(=O)[C@@H](NC(=O)[C@H](NC(=O)[C@H](Cc2ccccc2)NC(=O)[C@@H](N)CCCNC(=N)N)C(C)(C)S)[C@@H](C)O)C1=O
5 | 0.16 µM | 0.66 µM | CC(C)C[C@H](NC(=O)CN1CCC[C@@H](NC(=O)[C@H](Cc2ccccc2)NC(=O)[C@H](Cc2cnc[nH]2)NC(=O)CNC(=O)[C@@H](NC(=O)[C@@H](NC(=O)[C@H](Cc2ccccc2)NC(=O)[C@@H](N)CCCNC(=N)N)C(C)(C)S)[C@@H](C)O)C1=O)C(=O)N[C@@H](Cc1ccc(O)cc1)C(=O)N1CCC[C@H]1C(=O)N[C@@H](CS)C(=O)O
6 | 0.044 µM | 0.62 µM | CC(C)C[C@@H](C(=O)N[C@@H](Cc1ccc(O)cc1)C(=O)N1CCC[C@H]1C(=O)N[C@@H](CS)C(=O)O)N(C)C(=O)CN1CCCC[C@@H](NC(=O)[C@H](Cc2ccccc2)NC(=O)[C@H](Cc2cnc[nH]2)NC(=O)CNC(=O)[C@@H](NC(=O)[C@H](NC(=O)[C@H](Cc2ccccc2)NC(=O)[C@@H](N)CCCNC(=N)N)C(C)(C)S)[C@@H](C)O)C1=O
7 | 0.28 µM | 2.3 µM | CC(C)C[C@H](NC(=O)CN1CC[C@@H](NC(=O)[C@H](Cc2ccccc2)NC(=O)[C@H](Cc2cnc[nH]2)NC(=O)CNC(=O)[C@@H](NC(=O)[C@@H](NC(=O)[C@H](Cc2ccccc2)NC(=O)[C@@H](N)CCCN=C(N)N)C(C)(C)S)[C@@H](C)O)C1=O)C(=O)N[C@@H](Cc1ccc(O)cc1)C(=O)N1CCC[C@H]1C(=O)N[C@@H](CS)C(=O)O
8 | 34 µM | 239 µM | CC(C)C[C@H](NC(=O)CNC(=O)CNC(=O)[C@H](Cc1ccccc1)NC(=O)[C@H](Cc1cnc[nH]1)NC(=O)CNC(=O)[C@@H](NC(=O)[C@@H](N)CS)[C@@H](C)O)C(=O)N[C@@H](Cc1ccc(O)cc1)C(=O)N1CCC[C@H]1C(=O)N[C@@H](CS)C(=O)N[C@@H](CC(N)=O)C(=O)NCC(=O)N1CCC[C@H]1C(=O)O (H-CTGHFGGLYPCNGP-OH)

Continued, compound first:

Row | SMILES | Kd [1] | IC50 [2]
9 | CC(C)C[C@H](NC(=O)CNC(=O)CNC(=O)[C@H](Cc1ccccc1)NC(=O)[C@H](Cc1cnc[nH]1)NC(=O)CNC(=O)[C@@H](NC(=O)[C@H](CCC(=O)O)NC(=O)[C@H](Cc1ccccc1)NC(=O)[C@H](CCCN=C(N)N)NC(=O)[C@@H](N)CCC(N)=O)[C@@H](C)O)C(=O)N[C@@H](Cc1ccc(O)cc1)C(=O)N1CCC[C@H]1C(=O)N[C@@H](CCCN)C(=O)N[C@@H](CC(N)=O)C(=O)NCC(=O)N1CCC[C@H]1C(=O)O | 15 µM | 80 µM
10 | CC(C)C[C@H](NC(=O)CNC(=O)CNC(=O)[C@H](Cc1ccccc1)NC(=O)[C@H](Cc1cnc[nH]1)NC(=O)CNC(=O)[C@@H](NC(=O)[C@H](CCC(=O)O)NC(=O)[C@H](Cc1ccccc1)NC(=O)[C@H](CCCNC(=N)N)NC(=O)[C@@H](N)CCC(N)=O)[C@@H](C)O)C(=O)N[C@@H](Cc1ccc(O)cc1)C(=O)N1CCC[C@H]1C(=O)N[C@@H](CCN)C(=O)N[C@@H](CC(N)=O)C(=O)NCC(=O)N1CCC[C@H]1C(=O)O | 22 µM | 86 µM
11 | CC(C)C[C@H](NC(=O)CNC(=O)CNC(=O)[C@H](Cc1ccccc1)NC(=O)[C@H](Cc1cnc[nH]1)NC(=O)CNC(=O)[C@@H](NC(=O)[C@H](CCC(=O)O)NC(=O)[C@H](Cc1ccccc1)NC(=O)[C@H](CCCNC(=N)N)NC(=O)[C@@H](N)CCC(N)=O)[C@@H](C)O)C(=O)N[C@@H](Cc1ccc(O)cc1)C(=O)N1CCC[C@H]1C(=O)N[C@@H](CN)C(=O)N[C@@H](CC(N)=O)C(=O)NCC(=O)N1CCC[C@H]1C(=O)O | 9.6 µM | 71 µM
12 | CC(C)C[C@H](NC(=O)CNC(=O)CNC(=O)[C@H](Cc1ccccc1)NC(=O)[C@H](Cc1cnc[nH]1)NC(=O)CNC(=O)[C@@H](NC(=O)[C@@H](N)CS)[C@@H](C)O)C(=O)N[C@@H](Cc1ccc(O)cc1)C(=O)N1CCC[C@H]1C(=O)N[C@@H](CS)C(=O)O (H-CTGHFGGLYPC-OH) | 20 µM | 110 µM
13 | CC(C)C[C@H](NC(=O)[C@H](Cc1ccc(O)cc1)NC(=O)[C@@H]1CSSC[C@H](NC(=O)[C@H](Cc2ccccc2)NC(=O)[C@H](CO)NC(=O)[C@@H](N)CC(N)=O)C(=O)N[C@@H](CCCN=C(N)N)C(=O)NCC(=O)N[C@@H](CCCN=C(N)N)C(=O)N2CCC[C@H]2C(=O)NCC(=O)N[C@@H](Cc2cnc[nH]2)C(=O)N[C@@H](Cc2ccccc2)C(=O)NCC(=O)NCC(=O)N1)C(=O)N[C@@H](Cc1ccccc1)C(=O)O (H-NSFCRGRPGHFGGCYLF-OH; disulfide 4-14) | 9.4 µM | 33 µM
14 | CC(C)C[C@H](NC(=O)CNC(=O)CNC(=O)[C@H](Cc1ccccc1)NC(=O)[C@H](Cc1cnc[nH]1)NC(=O)CNC(=O)[C@@H](NC(=O)[C@H](CS)NC(=O)[C@H](C)NC(=O)[C@H](CCCN=C(N)N)NC(=O)[C@@H](N)CCC(N)=O)[C@@H](C)O)C(=O)N[C@@H](Cc1ccc(O)cc1)C(=O)N1CCC[C@H]1C(=O)N[C@@H](CS)C(=O)N[C@@H](CC(N)=O)C(=O)NCC(=O)N1CCC[C@H]1C(=O)O (H-QRACTGHFGGLYPCNGP-OH) | 28 µM | 95 µM
15 | CC(C)C[C@H](NC(=O)CNC(=O)CNC(=O)[C@H](Cc1ccccc1)NC(=O)[C@H](Cc1cnc[nH]1)NC(=O)CNC(=O)[C@H](C)NC(=O)[C@H](CS)NC(=O)[C@H](Cc1ccccc1)NC(=O)[C@H](CCCN=C(N)N)NC(=O)[C@@H](N)CCC(N)=O)C(=O)N[C@@H](Cc1ccc(O)cc1)C(=O)N1CCC[C@H]1C(=O)N[C@@H](CS)C(=O)N[C@@H](CC(N)=O)C(=O)NCC(=O)N1CCC[C@H]1C(=O)O (H-QRFCAGHFGGLYPCNGP-OH) | 4.9 µM | 30 µM
16 | CC(C)C[C@H](NC(=O)CNC(=O)CNC(=O)[C@H](C)NC(=O)[C@H](Cc1cnc[nH]1)NC(=O)CNC(=O)[C@@H](NC(=O)[C@H](CS)NC(=O)[C@H](Cc1ccccc1)NC(=O)[C@H](CCCNC(=N)N)NC(=O)[C@@H](N)CCC(N)=O)[C@@H](C)O)C(=O)N[C@@H](Cc1ccc(O)cc1)C(=O)N1CCC[C@H]1C(=O)N[C@@H](CS)C(=O)N[C@@H](CC(N)=O)C(=O)NCC(=O)N1CCC[C@H]1C(=O)O (H-QRFCTGHAGGLYPCNGP-OH) | > 250 µM | > 125 µM
